# Experimental data collected from several papers.
# Each line is one published result; the experiments were not run side by side.
# Target: Ephrin type-A receptor 1 (EPHA1, Homo sapiens, UniProt P21709)
# Residues used in one study (P21709 26-976): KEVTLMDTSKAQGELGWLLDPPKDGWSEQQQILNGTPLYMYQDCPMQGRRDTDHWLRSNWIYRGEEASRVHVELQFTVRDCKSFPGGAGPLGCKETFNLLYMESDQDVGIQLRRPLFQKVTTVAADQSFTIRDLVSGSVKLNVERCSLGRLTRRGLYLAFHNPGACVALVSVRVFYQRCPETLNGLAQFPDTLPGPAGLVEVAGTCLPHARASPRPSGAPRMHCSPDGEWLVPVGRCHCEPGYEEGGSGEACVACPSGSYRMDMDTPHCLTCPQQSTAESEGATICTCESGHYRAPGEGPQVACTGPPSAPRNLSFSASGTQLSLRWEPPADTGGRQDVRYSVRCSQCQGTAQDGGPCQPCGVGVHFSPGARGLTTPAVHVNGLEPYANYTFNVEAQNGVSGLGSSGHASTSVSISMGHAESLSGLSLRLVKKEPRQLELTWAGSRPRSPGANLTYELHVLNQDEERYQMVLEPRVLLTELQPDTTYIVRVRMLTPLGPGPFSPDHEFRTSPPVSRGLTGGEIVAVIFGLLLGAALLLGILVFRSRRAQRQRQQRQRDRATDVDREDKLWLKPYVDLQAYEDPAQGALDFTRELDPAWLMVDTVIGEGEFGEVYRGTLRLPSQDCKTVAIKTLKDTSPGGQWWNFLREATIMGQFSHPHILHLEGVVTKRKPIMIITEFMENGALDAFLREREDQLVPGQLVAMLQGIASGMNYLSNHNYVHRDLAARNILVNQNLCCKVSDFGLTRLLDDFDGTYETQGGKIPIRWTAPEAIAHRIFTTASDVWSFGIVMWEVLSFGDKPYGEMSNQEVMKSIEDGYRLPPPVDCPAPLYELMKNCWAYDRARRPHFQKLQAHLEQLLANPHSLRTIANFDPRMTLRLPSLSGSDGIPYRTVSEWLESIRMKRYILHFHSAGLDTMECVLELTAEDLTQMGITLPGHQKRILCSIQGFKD
SMILES,read-out,method,concentration,remaining binding [%]
Cc1nccc(COC(=O)N2C[C@@H]3[C@@H](CNC(=O)c4ccc5[nH]nnc5c4)[C@@H]3C2)n1,cell-free assay,competition with immobilised ligand,1 µM,100
CCN1CCN(Cc2ccc(C(=O)Nc3ccc(C)c(Oc4ccc5c(c4)CC(=O)N5)c3)cc2C(F)(F)F)CC1,binding,competition with immobilised ligand,1 µM,77
O=C(NCCCN1CCOCC1)c1ccc(Nc2ncc(Cl)c(-c3ccc(Cl)s3)n2)cc1,binding,competition with immobilised ligand,1 µM,46
Nc1ncc2c(n1)-c1c([nH]c3ccc(C#CC4CC4)cc13)CCCC2,binding,competition with immobilised ligand,1 µM,89
N[C@@H]1CCN(c2nccc(-c3cnn4ncccc34)n2)C1,binding,,1 µM,100
COc1cnc(Nc2cccc(S(N)(=O)=O)c2)nc1N1CCN(c2ccccc2)C(=O)C1,binding,competition with immobilised ligand,1 µM,90
Cc1nc(Cc2cccc(C(F)(F)F)c2)sc1-c1ccc(C(N)=O)nc1,cell-free assay,competition with immobilised ligand,1 µM,81
c1cncc(-c2cccc(Nc3nccc(NC4CCCCC4)n3)c2)c1,binding,competition with immobilised ligand,10 µM,51
O=C(c1ccc(Nc2nccc(-c3cc4ccccc4s3)n2)cc1)N1CCC(N2CCCC2)CC1,binding,competition with immobilised ligand,1 µM,32
COc1ncc2cc3ccccc3nc2c1C#N,cell-free assay,competition with immobilised ligand,5 µM,95
CCC(=O)N[C@H]1CC[C@@H](C(=O)N(C)c2ccc(-c3nc4ccccc4o3)cc2)C1,cell-free assay,competition with immobilised ligand,1 µM,100
CN(C)c1nccc(-c2cnc3ncccn23)n1,binding,,1 µM,93
COc1ccc2cc(OCC3(C(=O)O)CN(C(=O)c4ccc(F)cc4)C3)ccc2c1,cell-free assay,competition with immobilised ligand,1 µM,83
CN(C)c1ncc(F)c(-c2cnn3ncccc23)n1,binding,,1 µM,98
O=C(Nc1c[nH]nc1C(=O)NC1CCNCC1)c1cc(F)cc(F)c1,binding,competition with immobilised ligand,1 µM,100
C[C@H]1CCN(c2nccc(-c3cnn4ncccc34)n2)C1,binding,,1 µM,84
CC(C)CC(=O)N1CCc2nc(-c3ccc(Br)cc3)nc(N(C)Cc3ccccc3)c2C1,cell-free assay,competition with immobilised ligand,0.1 µM,100
CN(c1nccc(-c2cnn3ncccc23)n1)C1CC1,binding,,1 µM,99
CSc1cccnc1N1CCN(Cc2nc3ccccc3[nH]2)CC1,cell-free assay,competition with immobilised ligand,1 µM,100
c1cnn2ncc(-c3ccnc(N4CCC45COC5)n3)c2c1,binding,,1 µM,89
O=C(c1ccc(Nc2ncc(Cl)c(-c3cc4ccccc4s3)n2)cc1)N1CCC(N2CCCC2)CC1,binding,competition with immobilised ligand,1 µM,16
